# From publication PMC3712287 (Journal of neuroimmunology, 2010)
# Entries after “also recorded” stand apart in the source; their conditions may differ. Like-named read-outs stand apart in the source and are kept apart here.
# Assays:
# [1] = test system: LAD2 mast cells; test: Degranulation assay; format: cell-based, human
# [2] = test system: FcεRI expression by LAD2 mast cells; test: FcεRI surface expression by flow cytometry, LAD2 mast cells; format: cell-based, human; settings: for Effect of antagonist on SP-mediated downregulation of FcεRI: LAD2, antagonist 0.1 μM 30 min pretreatment
# [3] = test system: LAD2 mast cells; settings: ref Kulka et al., 2008; cited from earlier work
# [4] = test system: human mast cells
# [5] = test system: IgE binding by LAD2 mast cells; test: Cell surface IgE binding by flow cytometry; format: cell-based, human; settings: SP 24 h, sensitized with IgE 1-100 ng/ml 30 min, anti-IgE FITC, n=5
# How it was run: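 LAD2 human mast cells (StemPro-34 SFM, 10 ng/ml SCF) were incubated 24 h with SP, then sensitized for 30 min with IgE at 1-100 ng/ml. Bound IgE was stained with anti-IgE-FITC (5 μg/ml) for 30 min on ice and read by flow cytometry as MFI.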
# [6] = test system: CysLT production by LAD2 mast cells; test: ELISA for CysLT production; format: cell-based, human; settings: for Effect of SP on CysLT production: LAD2, SP 10 μg/ml, anti-IgE 3 h
# [7] = test system: FcεRI α, β and γ subunit mRNA in LAD2 mast cells; test: Quantitative real-time PCR of FcεRI α, β and γ subunit mRNA; format: cell-based, human; settings: LAD2, 1 μg/ml SP, after at least 8 h of incubation, vs untreated control, n=3
# How it was run: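 LAD2 cells received 1 μg/ml SP or PBS for varying times. Total RNA was column-isolated, and 5 μg was reverse-transcribed with random hexamers. Real-time PCR used 50 ng cDNA per reaction, run in triplicate for 40 cycles. Subunit mRNA was normalized to GAPDH and expressed as percent of PBS-treated cells at each time point. n=3.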
# [8] = test system: mast cell tryptase; test: Tryptase activity assay; format: biochemical, human; settings: supernatants of SP-activated LAD2, BAPNA substrate, n=3
# How it was run: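 Washed LAD2 cells were left untreated or activated with SP (1 μg/ml) for 3 h. Cell-free supernatants were exposed to SBTI for 30 min, then mixed with 0.8 mM BAPNA solution in 0.1 M Tris/1 M glycerol, pH 7.8, and incubated 4 h at 37 °C. Nitroaniline was read at 410 nm. Activity was expressed relative to supernatants from SP-stimulated cells without inhibitor. n=3.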
molecule,measurement,setting,value
O=C(O)CN(CCN(CC(=O)O)CC(=O)O)CC(=O)O [EDTA],Effect on SP-induced degranulation,[1],blocked SP-induced degranulation
same,Effect on SP-mediated downregulation of FcεRI,[2],blocked the SP-mediated downregulation of FcεRI
Pertussis toxin,Effect on SP-mediated downregulation of FcεRI,"[2]; Pertussis toxin pretreatment 2 h, then 1 μg/ml SP 24 h, n=3",selectively blocked SP-mediated downregulation of FcεRI
SP(4–11) [SP(4–11) [D-Pro4 D-Trp7.9]],Concentration that blocked the SP-mediated downregulation of FcεRI expression,"[2]; LAD2, 30 min pretreatment, then 1 μg/ml SP 24 h",0.1 µM
same,Effect of antagonist on SP-mediated downregulation of FcεRI,[2]; then 1 μg/ml SP 24 h,blocked SP-mediated downregulation of FcεRI expression
same,Concentration at which SP(4–11) abrogated the SP effect on FcεRI expression,[2]; discussion statement,1 µg/mL
spantide I,Effect on SP-mediated degranulation in mast cells,[3],fails to inhibit SP-mediated degranulation
same,Effect of antagonist on SP-mediated downregulation of FcεRI,[2]; then 1 μg/ml SP 24 h,did not have any effect
substance P [SP],Effect on mast cell viability,[4],no effect on mast cell viability
same,IgE binding of SP-treated LAD2 vs untreated controls,[5],bound less IgE
same,Effect of SP on CysLT production,[6]; sensitized with 50 ng/ml IgE,significantly inhibited CysLT production
same,Effect of SP on CysLT production,[6]; sensitized with 100 ng/ml IgE,did not significantly affect CysLT production
same,Effect of SP pretreatment on IgE/anti-IgE-induced CysLT production,"[6]; LAD2, SP 24 h, sensitized with IgE, activated with anti-IgE 3 h, ELISA, n=3",significantly less CysLT
same,Direct activation of CysLT production,"[6]; mast cells, SP alone",does not activate mast cells to produce cysteinyl leukotrienes
same,Lowest SP concentration leading to clear down-regulation of FcεRI,[2]; LAD2 (discussion statement),1 µM
same,Time within which SP reduced IgE receptors,[2]; LAD2 (discussion statement),≤ 30 min
same,Downregulation of FcεRI expression,"[2]; LAD2, 1 μg/ml SP, 24 h",approximately 30%
same,Reduction of FcεRI expression,"[2]; LAD2, 10 μg/ml SP (highest concentration tested), 24 h",~70%
same,Reduction in FcεRI protein expression compared to untreated cells,"[2]; LAD2, 10 μg/ml SP, 2 h",50%
same,IC50 of SP for downregulation of FcεRI surface expression,"[2]; LAD2, in the absence of IgE, SP 24 h, flow cytometry, n=3",5.2 µg/mL
same,"Effect on expression of FcεRI α, β and γ subunit mRNA",[7],significantly inhibited
vasoactive intestinal peptide [VIP],Effect on mast cell viability,[4],no effect on mast cell viability
"soybean trypsin inhibitor (protein, UniProt P01070 25-205, looked up) Trypsin inhibitor A: DFVLDNEGNPLENGGTYYILSDITAFGGIRAAPTGNERCPLTVVQSRNELDKGIGTIISSPYRIRFIAEGHPLSLKFDSFAVIMLCVGIPTEWSVVEDLPEGPAVKIGENKDAMDGWFRLERVSDDEFNNYKLVFCPQQAEDDKCGDIGISIDHDDGTRRLVVSKNKPLVVQFQKLDKESL",Effect on SP-induced degranulation,"[1]; LAD2, pretreatment before activation with SP, β-hexosaminidase release",did not affect LAD2 cell degranulation
same,Effect on activity of tryptase released by SP activation,[8],able to block the activity of tryptase; also recorded: completely blocked the proteolytic activity of tryptase
same,Effect on SP-mediated downregulation of FcεRI,"[2]; LAD2, 100 μg/ml SBTI five minutes prior to 1 or 10 μg/ml SP, 24 h",did not affect SP-mediated downregulation of FcεRI
